ChEMBL document CHEMBL1145427, “Quick assembly of 1,4-diphenyltriazoles as probes targeting beta-amyloid aggregates in Alzheimer's disease” (J Med Chem, 2007)

Columns and labels:
[1] = Displacement of [125I]IMPY from beta amyloid protein plaques in Alzheimer's disease patient brain; set-up: species or system Homo sapiens
Outline: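 Competition binding to pooled gray-matter homogenates from four AD brains (approximately 100 mg wet tissue/mL in PBS pH 7.4; 20–50 μg per tube). [125I]2 at 0.04–0.06 nM; inhibitors 10^-5–10^-10 M in PBS with 0.1% BSA; final volume 1 mL. Nonspecific binding with 600 nM 2. Incubated 37 °C, 2 h; GF/B filtration, gamma counting. Ki from nonlinear regression.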

Zone of skin [2] = test: Biodistribution in ICR mouse skin at 5 to 10 uCi, iv after 2 hrs; format: ADME, organism-based; details: in vivo
Outline: (§1)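 Male ICR mice (22–25 g) under isoflurane anesthesia; [125I] or [18F] tracer (5–10 μCi) in 0.15 mL of 0.1% bovine serum albumin solution injected into the tail vein. Groups of n = 3 per time point, killed by cervical dislocation. Organs removed, weighed and gamma-counted against diluted aliquots of injected dose, giving % dose/organ and % ID/g. Total blood activity assumed as 7% of body weight.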

Thyroid gland [3] = test: Biodistribution in ICR mouse thyroid at 5 to 10 uCi, iv after 30 mins; format: ADME, organism-based; details: in vivo, 0.5 h; outline: as §1
Kidney [4] = test: Biodistribution in ICR mouse kidney at 5 to 10 uCi, iv after 2 hrs; format: ADME, organism-based; details: in vivo; outline: as §1
Blood [5] = test: Biodistribution in ICR mouse blood at 5 to 10 uCi, iv after 30 mins; format: ADME, organism-based; details: in vivo, 0.5 h; outline: as §1
Kidney [6] = test: Biodistribution in ICR mouse kidney at 5 to 10 uCi, iv after 1 hr; format: ADME, organism-based; details: in vivo; outline: as §1
Muscle tissue [7] = test: Biodistribution in ICR mouse muscle at 5 to 10 uCi, iv after 2 hrs; format: ADME, organism-based; details: in vivo; outline: as §1
Zone of skin [8] = test: Biodistribution in ICR mouse skin at 5 to 10 uCi, iv after 30 mins; format: ADME, organism-based; details: in vivo, 0.5 h; outline: as §1
Blood [9] = test: Biodistribution in ICR mouse blood at 5 to 10 uCi, iv after 1 hr; format: ADME, organism-based; details: in vivo; outline: as §1
Lung [10] = test: Biodistribution in ICR mouse lung at 5 to 10 uCi, iv after 2 mins; format: ADME, organism-based; details: in vivo; outline: as §1
Spleen [11] = test: Biodistribution in ICR mouse spleen at 5 to 10 uCi, iv after 2 mins; format: ADME, organism-based; details: in vivo; outline: as §1
Zone of skin [12] = test: Biodistribution in ICR mouse skin at 5 to 10 uCi, iv after 1 hr; format: ADME, organism-based; details: in vivo; outline: as §1
Zone of skin [13] = test: Biodistribution in ICR mouse skin at 5 to 10 uCi, iv after 2 mins; format: ADME, organism-based; details: in vivo; outline: as §1
Liver [14] = test: Biodistribution in ICR mouse liver at 5 to 10 uCi, iv after 2 mins; format: ADME, organism-based; details: in vivo; outline: as §1
Blood [15] = test: Biodistribution in ICR mouse blood at 5 to 10 uCi, iv after 2 hrs; format: ADME, organism-based; details: in vivo; outline: as §1
Brain [16] = test: Biodistribution in ICR mouse brain at 5 to 10 uCi, iv after 2 hrs; format: ADME, organism-based; details: in vivo; outline: as §1
Thyroid gland [17] = test: Biodistribution in ICR mouse thyroid at 5 to 10 uCi, iv after 1 hr; format: ADME, organism-based; details: in vivo; outline: as §1
Muscle tissue [18] = test: Biodistribution in ICR mouse muscle at 5 to 10 uCi, iv after 1 hr; format: ADME, organism-based; details: in vivo; outline: as §1
Thyroid gland [19] = test: Biodistribution in ICR mouse thyroid at 5 to 10 uCi, iv after 2 mins; format: ADME, organism-based; details: in vivo; outline: as §1
Muscle tissue [20] = test: Biodistribution in ICR mouse muscle at 5 to 10 uCi, iv after 30 mins; format: ADME, organism-based; details: in vivo, 0.5 h; outline: as §1
Heart [21] = test: Biodistribution in ICR mouse heart at 5 to 10 uCi, iv after 1 hr; format: ADME, organism-based; details: in vivo; outline: as §1
Blood [22] = test: Biodistribution in ICR mouse blood at 5 to 10 uCi, iv after 2 mins; format: ADME, organism-based; details: in vivo; outline: as §1
Brain [23] = test: Biodistribution in ICR mouse brain at 5 to 10 uCi, iv after 2 mins; format: ADME, organism-based; details: in vivo; outline: as §1
Lung [24] = test: Biodistribution in ICR mouse lung at 5 to 10 uCi, iv after 2 hrs; format: ADME, organism-based; details: in vivo; outline: as §1
Brain [25] = test: Biodistribution in ICR mouse brain at 5 to 10 uCi, iv after 30 mins; format: ADME, organism-based; details: in vivo, 0.5 h; outline: as §1
Kidney [26] = test: Biodistribution in ICR mouse kidney at 5 to 10 uCi, iv after 30 mins; format: ADME, organism-based; details: in vivo, 0.5 h; outline: as §1
Muscle tissue [27] = test: Biodistribution in ICR mouse muscle at 5 to 10 uCi, iv after 2 mins; format: ADME, organism-based; details: in vivo; outline: as §1
Kidney [28] = test: Biodistribution in ICR mouse kidney at 5 to 10 uCi, iv after 2 mins; format: ADME, organism-based; details: in vivo; outline: as §1
Lung [29] = test: Biodistribution in ICR mouse lung at 5 to 10 uCi, iv after 1 hr; format: ADME, organism-based; details: in vivo; outline: as §1
Brain [30] = test: Biodistribution in ICR mouse brain at 5 to 10 uCi, iv after 1 hr; format: ADME, organism-based; details: in vivo; outline: as §1
Lung [31] = test: Biodistribution in ICR mouse lung at 5 to 10 uCi, iv after 30 mins; format: ADME, organism-based; details: in vivo, 0.5 h; outline: as §1
Heart [32] = test: Biodistribution in ICR mouse heart at 5 to 10 uCi, iv after 2 hrs; format: ADME, organism-based; details: in vivo; outline: as §1
Spleen [33] = test: Biodistribution in ICR mouse spleen at 5 to 10 uCi, iv after 1 hr; format: ADME, organism-based; details: in vivo; outline: as §1
Liver [34] = test: Biodistribution in ICR mouse liver at 5 to 10 uCi, iv after 1 hr; format: ADME, organism-based; details: in vivo; outline: as §1
[35] = Partition coefficient, log P of the compound; format: physicochemical; details: octanol/water
Outline: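 [125I] or [18F] tracer mixed with 3 g each of 1-octanol and 0.1 M phosphate buffer pH 7.4. Vortexed 3 min at room temperature, then centrifuged 5 min. Two 0.5 g samples from each layer counted; PC is the ratio of cpm/g in octanol to cpm/g in buffer. The octanol layer was repartitioned until values were consistent.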

Heart [36] = test: Biodistribution in ICR mouse heart at 5 to 10 uCi, iv after 2 mins; format: ADME, organism-based; details: in vivo; outline: as §1
Heart [37] = test: Biodistribution in ICR mouse heart at 5 to 10 uCi, iv after 30 mins; format: ADME, organism-based; details: in vivo, 0.5 h; outline: as §1
Liver [38] = test: Biodistribution in ICR mouse liver at 5 to 10 uCi, iv after 2 hrs; format: ADME, organism-based; details: in vivo; outline: as §1
Spleen [39] = test: Biodistribution in ICR mouse spleen at 5 to 10 uCi, iv after 30 mins; format: ADME, organism-based; details: in vivo, 0.5 h; outline: as §1
Liver [40] = test: Biodistribution in ICR mouse liver at 5 to 10 uCi, iv after 30 mins; format: ADME, organism-based; details: in vivo, 0.5 h; outline: as §1
Spleen [41] = test: Biodistribution in ICR mouse spleen at 5 to 10 uCi, iv after 2 hrs; format: ADME, organism-based; details: in vivo; outline: as §1
Thyroid gland [42] = test: Biodistribution in ICR mouse thyroid at 5 to 10 uCi, iv after 2 hrs; format: ADME, organism-based; details: in vivo; outline: as §1

In the case of CN(C)c1ccc(-c2cn(-c3ccc(I)cc3)nn2)cc1, the Ki [1] is reported as 8 nM.
CNc1ccc(-c2cn(-c3ccc(OCCOCCOCCF)cc3)nn2)cc1 gave a Ki [1] of 30 nM.
In the case of CN(C)c1ccc(-c2cn(-c3ccc(OCCC[18F])cc3)nn2)cc1, the Drug uptake (Zone of skin [2]) is reported as 0.11 % ID/g, the Drug uptake (Thyroid gland [3]) is reported as 9.62 % ID/g and the Drug uptake (Kidney [4]) is reported as 0.35 % ID/g. The Drug uptake (Blood [5]) was 1.91 % ID/g, the Drug uptake (Kidney [6]) was 2.69 % ID/g and the Drug uptake (Muscle tissue [7]) was 0.1 % ID/g. It also gave a Drug uptake (Zone of skin [8]) of 1.41 % ID/g, a Drug uptake (Blood [9]) of 0.75 % ID/g and a Drug uptake (Lung [10]) of 7.65 % ID/g. For the same molecule, the Drug uptake (Spleen [11]) was 3.98 % ID/g, the Drug uptake (Zone of skin [12]) was 0.41 % ID/g and the Drug uptake (Zone of skin [13]) was 0.93 % ID/g. For the same molecule, the Drug uptake (Liver [14]) was 15.6 % ID/g, the Drug uptake (Blood [15]) was 0.31 % ID/g and the Drug uptake (Brain [16]) was 1.29 % ID/g. For the same molecule, the Drug uptake (Thyroid gland [17]) was 16.87 % ID/g, the Drug uptake (Muscle tissue [18]) was 0.36 % ID/g and the Drug uptake (Thyroid gland [19]) was 1.57 % ID/g. It also gave a Drug uptake (Muscle tissue [20]) of 1.03 % ID/g, a Drug uptake (Heart [21]) of 0.69 % ID/g and a Drug uptake (Blood [22]) of 3.23 % ID/g. It also gave a Drug uptake (Brain [23]) of 6.56 % ID/g, a Drug uptake (Lung [24]) of 0.76 % ID/g and a Drug uptake (Brain [25]) of 2.84 % ID/g. It also gave a Drug uptake (Kidney [26]) of 3.68 % ID/g, a Drug uptake (Muscle tissue [27]) of 0.89 % ID/g and a Drug uptake (Kidney [28]) of 9.01 % ID/g. The Drug uptake (Lung [29]) was 0.88 % ID/g, the Drug uptake (Brain [30]) was 1.81 % ID/g and the Drug uptake (Lung [31]) was 2.4 % ID/g. The Drug uptake (Heart [32]) was 0.23 % ID/g, the Drug uptake (Spleen [33]) was 0.58 % ID/g and the Drug uptake (Liver [34]) was 2.06 % ID/g. It also gave a logP [35] of 2.7, a Drug uptake (Heart [36]) of 5.79 % ID/g and a Drug uptake (Heart [37]) of 1.93 % ID/g. It also gave a Drug uptake (Liver [38]) of 0.76 % ID/g, a Drug uptake (Spleen [39]) of 1.29 % ID/g and a Drug uptake (Liver [40]) of 5.06 % ID/g. It also gave a Drug uptake (Spleen [41]) of 0.17 % ID/g.
For CN(C)c1ccc(-c2cn(-c3ccc([125I])cc3)nn2)cc1, the Drug uptake (Zone of skin [2]) was 1.19 % ID/g, the Drug uptake (Thyroid gland [3]) was 11 % ID/g and the Drug uptake (Kidney [4]) was 1.52 % ID/g. The Drug uptake (Blood [5]) was 1.63 % ID/g, the Drug uptake (Kidney [6]) was 2.13 % ID/g and the Drug uptake (Muscle tissue [7]) was 0.36 % ID/g. The Drug uptake (Zone of skin [8]) was 2.2 % ID/g, the Drug uptake (Blood [9]) was 1.33 % ID/g and the Drug uptake (Lung [10]) was 8.93 % ID/g. It also gave a Drug uptake (Spleen [11]) of 5.32 % ID/g, a Drug uptake (Zone of skin [12]) of 1.93 % ID/g and a Drug uptake (Thyroid gland [42]) of 89.1 % ID/g. For the same molecule, the Drug uptake (Zone of skin [13]) was 0.71 % ID/g, the Drug uptake (Liver [14]) was 17.4 % ID/g and the Drug uptake (Blood [15]) was 1.21 % ID/g. The Drug uptake (Brain [16]) was 0.29 % ID/g, the Drug uptake (Thyroid gland [17]) was 17 % ID/g and the Drug uptake (Muscle tissue [18]) was 0.61 % ID/g. It also gave a Drug uptake (Thyroid gland [19]) of 3.17 % ID/g, a Drug uptake (Muscle tissue [20]) of 1.11 % ID/g and a Drug uptake (Heart [21]) of 0.78 % ID/g. The Drug uptake (Blood [22]) was 2.84 % ID/g, the Drug uptake (Brain [23]) was 7.22 % ID/g and the Drug uptake (Lung [24]) was 1.43 % ID/g. It also gave a Drug uptake (Brain [25]) of 1.94 % ID/g, a Drug uptake (Kidney [26]) of 3.66 % ID/g and a Drug uptake (Muscle tissue [27]) of 0.76 % ID/g. The Drug uptake (Kidney [28]) was 11.5 % ID/g, the Drug uptake (Lung [29]) was 1.66 % ID/g and the Drug uptake (Brain [30]) was 0.64 % ID/g. For the same molecule, the Drug uptake (Lung [31]) was 2.55 % ID/g, the Drug uptake (Heart [32]) was 0.56 % ID/g and the Drug uptake (Spleen [33]) was 0.89 % ID/g. For the same molecule, the Drug uptake (Liver [34]) was 3.74 % ID/g, the logP [35] was 3.4 and the Drug uptake (Heart [36]) was 6.61 % ID/g. For the same molecule, the Drug uptake (Heart [37]) was 1.34 % ID/g, the Drug uptake (Liver [38]) was 2.49 % ID/g and the Drug uptake (Spleen [39]) was 1.35 % ID/g. The Drug uptake (Liver [40]) was 6.93 % ID/g and the Drug uptake (Spleen [41]) was 0.69 % ID/g.
